Data set [1] can be described thus: Volume of distribution at steady state in iv dosed cynomolgus monkey measured up to 24 hrs by LC-MS analysis. Type of data set: ADME, organism-based, Macaca fascicularis. The note with it: in vivo, read-out: Vdss. In a few lines:
(§1)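 Three animals per species and strain received an intravenous dose. Steady-state volume of distribution (L/kg) was derived from the blood concentration–time profile, alongside blood clearance and terminal half-life.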

A short description of data set [2]: Plasma clearance in iv dosed cynomolgus monkey measured up to 24 hrs by LC-MS analysis. Type of data set: ADME, organism-based, Macaca fascicularis.
In data set [3] the target is T1, Guanylate cyclase soluble subunit alpha-1 (Rattus norvegicus) (UniProt P19686).
T1 sequence (whole entry): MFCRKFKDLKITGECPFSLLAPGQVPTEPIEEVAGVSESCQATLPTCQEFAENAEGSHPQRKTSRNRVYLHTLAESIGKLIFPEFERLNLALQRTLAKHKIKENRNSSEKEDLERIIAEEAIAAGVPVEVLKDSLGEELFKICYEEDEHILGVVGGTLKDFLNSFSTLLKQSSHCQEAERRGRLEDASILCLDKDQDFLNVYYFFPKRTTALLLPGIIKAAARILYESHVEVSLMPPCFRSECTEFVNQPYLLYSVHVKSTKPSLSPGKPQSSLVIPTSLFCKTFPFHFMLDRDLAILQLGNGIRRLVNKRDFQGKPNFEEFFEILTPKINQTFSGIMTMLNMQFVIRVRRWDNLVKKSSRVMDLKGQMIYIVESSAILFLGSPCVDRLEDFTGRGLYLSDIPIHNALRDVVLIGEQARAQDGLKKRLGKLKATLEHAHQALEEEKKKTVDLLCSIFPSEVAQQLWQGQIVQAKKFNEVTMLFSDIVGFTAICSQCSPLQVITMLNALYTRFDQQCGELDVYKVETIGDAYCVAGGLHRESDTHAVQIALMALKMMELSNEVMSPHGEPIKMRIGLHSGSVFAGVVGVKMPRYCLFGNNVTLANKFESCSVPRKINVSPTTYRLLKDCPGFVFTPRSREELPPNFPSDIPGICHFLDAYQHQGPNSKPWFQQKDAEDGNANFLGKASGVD
The experiment in a line: Activation of recombinant rat sGC alpha1 subunit expressed in CHO cells assessed as induction of [32P-cGMP] formation by measuring efficacy using alpha-[32P-GTP] as substrate measured after 6 mins by luminescence assay relative to control. The note with it: filed as activator. Type of data set: cell-based.

A short description of data set [4]: Induction of CYP3A4 in human hepatocytes using phenacetin as substrate incubated for 60 mins by LC-MS/MS analysis. The note with it: 1 h.
In data set [5] the target is T2, Cytochrome P450 1A2 (Homo sapiens, UniProt P05177).
T2 sequence (P05177 whole entry): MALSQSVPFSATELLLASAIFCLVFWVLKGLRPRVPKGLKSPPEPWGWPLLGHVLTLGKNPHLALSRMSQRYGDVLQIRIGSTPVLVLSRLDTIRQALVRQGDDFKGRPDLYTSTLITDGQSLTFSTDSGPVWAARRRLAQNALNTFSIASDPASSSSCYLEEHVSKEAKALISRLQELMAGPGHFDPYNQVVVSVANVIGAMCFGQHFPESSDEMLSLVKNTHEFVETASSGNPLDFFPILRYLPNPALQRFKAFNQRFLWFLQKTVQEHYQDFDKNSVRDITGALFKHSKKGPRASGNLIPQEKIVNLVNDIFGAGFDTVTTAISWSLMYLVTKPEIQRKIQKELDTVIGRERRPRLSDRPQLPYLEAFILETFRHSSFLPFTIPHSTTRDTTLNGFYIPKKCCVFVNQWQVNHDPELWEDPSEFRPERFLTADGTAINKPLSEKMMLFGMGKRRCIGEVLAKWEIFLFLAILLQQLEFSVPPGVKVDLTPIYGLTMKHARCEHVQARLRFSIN
In words: Induction of CYP1A2 in human hepatocytes at > 123 ng/ml using phenacetin as substrate incubated for 60 mins by LC-MS/MS analysis. Type of data set: ADME, cell-based, Hepatocyte. The note with it: 1 h.

The nature of data set [6]: Activation of recombinant rat sGC expressed in CHO cells by luminescence assay. The note with it: CHO. Type of data set: cell-based. In a few lines: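 Stable CHO reporter cell line overexpressing rat sGC; cGMP formation read as luminescence. EC50 from concentration–response. MEC taken as lowest concentration giving at least threefold increase in basal luminescence.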

The nature of data set [7]: Volume of distribution at steady state in iv dosed Beagle dog measured up to 24 hrs by LC-MS analysis. Type of data set: ADME, organism-based, Canis lupus familiaris. The note with it: in vivo, read-out: Vdss. The method, boiled down: as §1
Data set [8] in a line: Clearance in Wistar rat at 0.3 mg/kg, iv measured up to 24 hrs by LC-MS analysis. Type of data set: ADME, organism-based. The note with it: in vivo. The method, boiled down:
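Rats dosed iv at 0.3 mg/kg; blood clearance determined.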

The target of data set [9] is T1, Guanylate cyclase soluble subunit alpha-1 (Rattus norvegicus). In words: Activation of recombinant rat sGC alpha1 subunit expressed in CHO cells assessed as induction of [32P-cGMP] formation using alpha-[32P-GTP] as substrate measured after 6 mins by luminescence assay. Type of data set: cell-based. The note with it: filed as activator.
Data set [10] is described as follows: Plasma clearance in iv dosed Beagle dog measured up to 24 hrs by LC-MS analysis. Type of data set: ADME, organism-based, Canis lupus familiaris.
The nature of data set [11]: Oral bioavailability in Beagle dog measured up to 24 hrs by LC-MS analysis. Type of data set: ADME, organism-based, Canis lupus familiaris. The note with it: in vivo.
The nature of data set [12]: Oral bioavailability in cynomolgus monkey measured up to 24 hrs by LC-MS analysis. Type of data set: ADME, organism-based, Macaca fascicularis. The note with it: in vivo.
Data set [13] can be described thus: Half life in iv dosed Beagle dog measured up to 24 hrs by LC-MS analysis. Type of data set: ADME, organism-based, Canis lupus familiaris. The note with it: in vivo.
The nature of data set [14]: Oral bioavailability in Wistar rat measured up to 24 hrs by LC-MS analysis. Type of data set: ADME, organism-based. The note with it: in vivo.
A short description of data set [15]: Half life in iv dosed cynomolgus monkey measured up to 24 hrs by LC-MS analysis. Type of data set: ADME, organism-based, Macaca fascicularis. The note with it: in vivo.
Data set [16] is described as follows: Half life in iv dosed Wistar rat measured up to 24 hrs by LC-MS analysis. Type of data set: ADME, organism-based. The note with it: in vivo.
A short description of data set [17]: Volume of distribution at steady state in iv dosed Wistar rat measured up to 24 hrs by LC-MS analysis. Type of data set: ADME, organism-based. The note with it: in vivo, read-out: Vdss. In a few lines: as §1
The target in the next data set is Cytochrome P450 3A4 (Homo sapiens, UniProt P08684). The experiment in a line: Induction of CYP3A4 in human hepatocytes at > 10000 ng/ml using phenacetin as substrate incubated for 60 mins by LC-MS/MS analysis. The note with it: 1 h. Type of data set: ADME, cell-based, Hepatocyte.
Chain of Cytochrome P450 3A4 (P08684 whole entry): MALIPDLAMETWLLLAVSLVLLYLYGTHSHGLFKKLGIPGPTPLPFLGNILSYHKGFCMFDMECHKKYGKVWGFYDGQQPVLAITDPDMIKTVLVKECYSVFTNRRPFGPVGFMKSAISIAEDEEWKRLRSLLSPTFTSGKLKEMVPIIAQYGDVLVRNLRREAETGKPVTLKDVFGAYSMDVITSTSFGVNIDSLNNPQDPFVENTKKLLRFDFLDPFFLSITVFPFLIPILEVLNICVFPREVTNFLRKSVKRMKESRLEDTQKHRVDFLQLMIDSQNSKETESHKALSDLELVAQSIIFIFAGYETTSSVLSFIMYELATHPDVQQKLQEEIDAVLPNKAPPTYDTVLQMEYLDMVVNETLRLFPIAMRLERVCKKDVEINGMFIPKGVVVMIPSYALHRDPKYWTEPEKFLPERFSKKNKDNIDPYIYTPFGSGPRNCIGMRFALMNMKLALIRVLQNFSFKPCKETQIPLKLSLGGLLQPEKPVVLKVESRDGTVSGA
Data set [18] concerns the target T2, Cytochrome P450 1A2. The experiment in a line: Induction of CYP1A2 in human hepatocytes at > 10000 ng/ml using phenacetin as substrate incubated for 60 mins by LC-MS/MS analysis. The note with it: 1 h. Type of data set: ADME, cell-based, Hepatocyte.

On to `C[C@H]([C@H](C(=O)Nc1cc(C[C@H](C)C(=O)O)ccc1Cl)c1ccc(Cl)cc1)C(F)(F)F`, for which the Vd came to 0.55 L/kg in data set [1], 2.1 L/kg in [7] and 2 L/kg in data set [17]. Besides, the clearance in data set [2] was 0.833 mL/min/kg; in data set [8], 2.83 mL/min/kg; in [10], 6.33 mL/min/kg. Besides, in data set [3], the Efficacy turned out to be 63%. For the same molecule, the results for the Activity (in [4]; at Cytochrome P450 1A2 [5]) were 266 nM and “Not Active”, respectively. Further, the EC50 in [6] came out at 43 nM. The MEC in [9] is 10 nM. Further, the bioavailability in [11] was determined as 78%; in data set [12], 100%; in [14], 100%. Besides, the half-life in data set [13] was 9.3 h; in data set [15], 8.3 h; in data set [16], 13 h.

As for `Cc1c(CCC(=O)O)cccc1NC(=O)[C@H](c1ccc(CN2N=C(c3ccccc3)OCC2=O)cc1)C1CCCC1`, the Activity entry on Cytochrome P450 3A4 and on Cytochrome P450 1A2 [18] was “Not Active” in each case. Moreover, the Efficacy in data set [3] amounted to 110%. Also, the 50% effective concentration (EC50) in data set [6] was 27 nM. Also, the MEC in [9] turned out to be 3 nM.

Regarding `O=C(O)CCc1cccc(NC(=O)[C@H](c2ccc(CN3N=C(c4ccccc4)OCC3=O)cc2)C2CCCC2)c1`, the clearance in data set [2] was 14.3 mL/min/kg; in data set [8], 64.2 mL/min/kg; in [10], 2.67 mL/min/kg. For the same molecule, the Activity result on Cytochrome P450 3A4 and at Cytochrome P450 1A2 [18] was “Not Active” in each case. For the same molecule, in [9], the MEC was found to be 10 nM.

What is called clearance is the rate of elimination divided by the concentration. A word on the EC50: it is the concentration that produces a half-maximal response. Broadly, the bioavailability is dose-corrected exposure relative to a reference, in per cent. A word on the half-life: it is the time needed for the level to fall by half in the phase considered.

The values above are taken from ChEMBL document CHEMBL4808182, “Discovery of the Soluble Guanylate Cyclase Activator Runcaciguat (BAY 1101042)” (J Med Chem, 2021).
